This is an account of results in ChEMBL document CHEMBL4028890, “A Positive Allosteric Modulator of the Serotonin 5-HT2C Receptor for Obesity” (J Med Chem, 2017).

The species entered for data set [1] is Rattus norvegicus. Nature of the data set: Toxicity in Wistar rat assessed as induction of malaise at 0.4 M measured 30 mins for 2 days by conditioned taste aversion test. Particulars: in vivo, 0.5 h. The method, boiled down:
(§1)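 Rats water-deprived 24 h, then trained to drink from a graded bottle in 30 min sessions for 4 days. On day 5, 0.1% saccharin replaced water, and 30 min later rats got ip vehicle, compound (2 mg/kg) or LiCl (0.4 M, 7.5 mL/kg). Water intake was recorded over 30 min on the next 2 days, then a water or saccharin choice was measured.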

In data set [2] the target is T1, 5-hydroxytryptamine receptor 2C (Homo sapiens) (UniProt P28335).
T1 sequence (whole entry): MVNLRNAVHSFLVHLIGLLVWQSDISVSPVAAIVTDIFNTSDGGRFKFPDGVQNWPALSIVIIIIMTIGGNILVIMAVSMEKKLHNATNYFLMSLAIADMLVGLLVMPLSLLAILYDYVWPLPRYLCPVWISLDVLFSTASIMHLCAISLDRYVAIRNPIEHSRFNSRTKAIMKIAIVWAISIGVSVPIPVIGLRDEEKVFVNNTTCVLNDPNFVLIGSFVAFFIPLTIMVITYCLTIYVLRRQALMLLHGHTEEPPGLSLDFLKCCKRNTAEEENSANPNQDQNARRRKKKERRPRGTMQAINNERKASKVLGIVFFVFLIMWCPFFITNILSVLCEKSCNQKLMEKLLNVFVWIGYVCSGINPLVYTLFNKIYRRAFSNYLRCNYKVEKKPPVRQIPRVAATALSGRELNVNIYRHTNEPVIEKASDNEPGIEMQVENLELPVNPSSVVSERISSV
Kind of data set: Positive allosteric modulation of human 5-HT2C receptor expressed in human HeLa-K1 cells assessed as potentiation of 5-HT-induced inositol monophosphate release at 10 uM after 20 mins by HTRF assay relative to control. It counts as functional, cell-based. In a few lines:
(§2)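 IP-One HTRF assay in CHO-K1 cells (human 5-HT2A, 5-HT2B) or HeLa-K1 cells (human 5-HT2C), seeded and grown 24 h at 37 °C. Test compound and/or 5-HT added in stimulation buffer, then 20 min at 37 °C before IP1 read-out. Data normalized to 5-HT maximal effect and fitted by nonlinear regression. Triplicates, mean ± SD.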
In general terms: TR-FRET usually uses a lanthanide donor and a delayed reading to cut background.

For data set [3], the system named is Rattus norvegicus. Nature of the data set: Antiobesity activity in Wistar rat assessed as reduction in food intake at 2 mg/kg, ip after 4 hrs. It counts as functional, organism-based. The method, boiled down: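 Male Wistar rats, 200−250 g, aged 10−12 weeks, food-deprived 16 h before refeeding. Compound given ip in sterile saline; food and water intake measured at 30, 60, 120 and 240 min after food presentation. Where used, antagonist (3 mg/kg, ip) or other pretreatments were injected 30 min before the compound. Mean ± SEM, at least eight rats per group.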

The subject of data set [4] is Rattus norvegicus. Kind of data set: Antiobesity activity in Wistar rat assessed as reduction in food intake at 2 mg/kg, ip after 4 hrs in presence of 5-HT2A antagonist ketanserin. It counts as functional, organism-based. In a few lines:
(§3)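 Male Wistar rats, 200−250 g, 10−12 weeks, food-deprived 16 h before refeeding. Test compound given ip in sterile saline. Sertraline, ketanserin (2 mg/kg) or 5-HT2C antagonist (3 mg/kg) was given ip 30 min before the test compound. Food and water intake measured 30, 60, 120 and 240 min after food presentation. Mean ± SEM, at least 8 rats per group.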

For data set [5], the target named is T1, 5-hydroxytryptamine receptor 2C (Homo sapiens). Nature of the data set: Displacement of [3H]-clozapine from human 5-HT2C receptor expressed in human HeLa-K1 cell membranes at 10 uM after 60 mins relative to control. In a few lines:
(§4)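 Membranes from 5-HT2C-HeLa cells with test compound (10 μM) in 50 mM Tris-HCl pH 7.4. Radioligands: [3H]mesulergine 4 nM, [3H]LSD 2 nM (15 μg protein each), [3H]clozapine 15 nM (20 μg), 60 min at 27 °C. [3H]5-HT 2 nM (60 μg), 180 min at 4 °C. Nonspecific binding with 10 μM mianserin. Filtered and washed, then counted. Triplicates, mean ± SD.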
In general terms: In a radioligand displacement assay an active substance lowers the binding of a labelled ligand.

Data set [6] addresses T2, 5-hydroxytryptamine receptor 2B (Homo sapiens, UniProt P41595). Nature of the data set: Intrinsic agonist activity at human 5-HT2B receptor expressed in CHO-K1 cells assessed as induction of inositol monophosphate release at 10 uM after 20 mins by HTRF assay. In kind it is cell-based. In a few lines: as §2
Data set [7] concerns the target T3, 5-hydroxytryptamine receptor 2A (Homo sapiens, UniProt P28223). Nature of the data set: Positive allosteric modulation of human 5-HT2A receptor expressed in CHO-K1 cells assessed as potentiation of 5-HT-induced inositol monophosphate release at 10 uM after 20 mins by HTRF assay. In kind it is cell-based. The method, boiled down:
as §2

Data set [8] relates to Rattus norvegicus. Kind of data set: Antiobesity activity in continuous food access Wistar rat model assessed as reduction in body weight at 2 mg/kg, ip administered daily for 7 days. It counts as functional, organism-based. In a few lines:
(§5)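 Wistar rats made obese on 60% fat diet (5.24 kcal/g) for 8 weeks. Free-feeding rats got a daily ip injection of compound (2 mg/kg) or vehicle for 7 days. Daily chow intake (kcal/kg body weight) and body weight gain (g) recorded. Mean ± SEM, n ≥ 8 per group.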

The target in data set [9] is T1, 5-hydroxytryptamine receptor 2C (Homo sapiens). Kind of data set: (§6) Positive allosteric modulation of human 5-HT2C receptor expressed in human HeLa-K1 cells assessed as potentiation of 5-HT-induced inositol monophosphate release after 20 mins by HTRF assay. It counts as functional, cell-based. In a few lines:
as §2

Data set [10] addresses T4, 5-hydroxytryptamine receptor 2C (Homo sapiens, UniProt P28335).
T4 sequence (P28335 whole entry): T1 sequence (whole entry)
The data set is described as §6. It counts as functional, cell-based. The method, boiled down: as §2

Data set [11] concerns Rattus norvegicus. Kind of data set: In vivo positive allosteric modulation of serotonin-induced feeding suppression in Wistar rat at 2 mg/kg, ip after 4 hrs in presence of 5 mg/kg selective serotonin reuptake inhibitor sertraline. In kind it is functional, organism-based. In a few lines: as §3
Data set [12] deals with T1, 5-hydroxytryptamine receptor 2C (Homo sapiens). Kind of data set: Positive allosteric modulation of human 5-HT2C receptor expressed in human HeLa-K1 cells assessed as potentiation of 5-HT-induced inositol monophosphate release at 1 uM after 20 mins by HTRF assay relative to control. It counts as functional, cell-based.
Data set [13] deals with T2, 5-hydroxytryptamine receptor 2B. Nature of the data set: Positive allosteric modulation of human 5-HT2B receptor expressed in CHO-K1 cells assessed as potentiation of 5-HT-induced inositol monophosphate release at 10 uM after 20 mins by HTRF assay. It counts as cell-based. In a few lines:
as §2

For data set [14], the system named is Rattus norvegicus. Nature of the data set: Antiobesity activity in restricted food access Wistar rat model assessed as reduction in body weight at 2 mg/kg, ip administered 30 mins prior to food presentation measured after 4 hrs on every day for 7 days. In kind it is functional, organism-based. The method, boiled down:
(§7)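 Rats had food for 4 h/day. Once the feeding baseline was stable, compound (2 mg/kg ip) or vehicle was given 30 min before food presentation. Food and water intake read at the end of the 4 h period. Repeated on 7 consecutive days, with total intake and body weight tracked. Mean ± SEM, n ≥ 8.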

Data set [15] deals with T1, 5-hydroxytryptamine receptor 2C (Homo sapiens). Nature of the data set: Displacement of [3H]-5-HT from human 5-HT2C receptor expressed in human HeLa-K1 cell membranes at 10 uM after 180 mins relative to control. In a few lines: as §4
Data set [16] deals with Rattus norvegicus. Nature of the data set: Antiobesity activity in Wistar rat assessed as reduction in food intake at 10 mg/kg, ip after 4 hrs relative to control. It counts as functional. Also noted: scale not given: the % may be the effect or the level left. In a few lines:
as §3

Data set [17] has as its system Rattus norvegicus. Kind of data set: In vivo positive allosteric modulation of serotonin-induced feeding suppression in Wistar rat at 0.5 mg/kg, ip after 4 hrs in presence of 2 mg/kg selective serotonin reuptake inhibitor sertraline. It counts as functional, organism-based. The method, boiled down:
as §3

The test system of data set [18] is Rattus norvegicus. Kind of data set: Antiobesity activity in restricted food access Wistar rat model assessed as reduction in food intake at 2 mg/kg, ip administered 30 mins prior to food presentation measured after 4 hrs on every day for 7 days. In kind it is functional, organism-based. The method, boiled down: as §7
Data set [19] deals with T1, 5-hydroxytryptamine receptor 2C (Homo sapiens). Nature of the data set: Intrinsic agonist activity at human 5-HT2C receptor expressed in human HeLa-K1 cells assessed as induction of inositol monophosphate release after 20 mins by HTRF assay. It counts as functional, cell-based. The method, boiled down:
as §2

Data set [20] deals with Rattus norvegicus. Kind of data set: Toxicity in Wistar rat assessed as induction of hypolocomotion at 0.5 to 2 mg/kg, ip after 30 mins by elevated plus maze test. It counts as organism-based. Particulars: in vivo, 0.5 h. In a few lines:
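Maze-naive rats handled for 7 days. Placed in the centre facing an open arm 30 min after ip dosing. Open-arm entries and % time in open arms scored over 5 min. No retesting.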

Data set [21] is described as follows: Ratio of drug level in brain to plasma in Wistar rat at 10 mg/kg, ip measured up to 6 hrs. The note with it: read-out: BPR. In kind it is ADME, organism-based.
Data set [22] relates to Rattus norvegicus. Nature of the data set: Antiobesity activity in continuous food access Wistar rat model assessed as reduction in food intake at 2 mg/kg, ip administered daily for 7 days. It counts as functional, organism-based. The method, boiled down:
as §5

For data set [23], the target named is T1, 5-hydroxytryptamine receptor 2C (Homo sapiens). Nature of the data set: Displacement of [3H]-mesulergine from human 5-HT2C receptor expressed in human HeLa-K1 cell membranes at 10 uM after 60 mins relative to control. In a few lines: as §4
The target is the same in data set [24]. Kind of data set: Displacement of [3H]-LSD from human 5-HT2C receptor expressed in human HeLa-K1 cell membranes at 10 uM after 60 mins relative to control. The method, boiled down:
as §4

The target is the same in data set [25]. Kind of data set: Displacement of [3H]-LSD from human 5-HT2C receptor expressed in human HeLa-K1 cell membranes at 1 uM after 60 mins relative to control.
Data set [26] has as its target T3, 5-hydroxytryptamine receptor 2A. Nature of the data set: Intrinsic agonist activity at human 5-HT2A receptor expressed in CHO-K1 cells assessed as induction of inositol monophosphate release at 10 uM after 20 mins by HTRF assay. It counts as cell-based. The method, boiled down:
as §2

Data set [27] has as its system Rattus norvegicus. Kind of data set: Toxicity in Wistar rat assessed as induction of hypolocomotion at 2 mg/kg, ip after 30 mins by open field test. It counts as organism-based. Particulars: in vivo, 0.5 h. In a few lines:
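Rats handled for 7 days before testing. Tested 30 min after ip dosing (2 mg/kg), placed in the centre of the open field. Distance walked was recorded automatically over 10 min. No retesting.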

Data set [28] deals with Rattus norvegicus. Nature of the data set: Antiobesity activity in Wistar rat assessed as reduction in food intake at 1 mg/kg, ip after 4 hrs in presence of 5-HT2C antagonist SB-242084. It counts as functional, organism-based. The method, boiled down: as §3
Data set [29] concerns Rattus norvegicus. Nature of the data set: Toxicity in Wistar rat assessed as induction of malaise at 2 mg/kg, ip measured 30 mins for 2 days by conditioned taste aversion test. In kind it is organism-based. Particulars: in vivo. The method, boiled down: as §1

Calls of active or inactive are those of the source. The rule behind the calls is not given here.

T2 sequence (P41595 whole entry): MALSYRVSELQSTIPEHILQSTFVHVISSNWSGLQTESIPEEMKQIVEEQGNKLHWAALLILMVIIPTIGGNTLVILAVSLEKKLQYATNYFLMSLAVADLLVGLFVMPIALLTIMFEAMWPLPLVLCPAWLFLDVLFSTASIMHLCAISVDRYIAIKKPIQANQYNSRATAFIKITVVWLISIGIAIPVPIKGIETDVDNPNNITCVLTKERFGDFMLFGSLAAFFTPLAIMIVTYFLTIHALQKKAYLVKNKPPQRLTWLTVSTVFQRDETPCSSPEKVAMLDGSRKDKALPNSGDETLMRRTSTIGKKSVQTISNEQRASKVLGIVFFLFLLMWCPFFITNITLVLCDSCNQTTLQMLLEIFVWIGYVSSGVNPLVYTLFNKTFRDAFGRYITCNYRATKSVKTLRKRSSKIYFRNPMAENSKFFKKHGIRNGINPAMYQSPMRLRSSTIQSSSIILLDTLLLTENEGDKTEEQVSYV
T3 sequence (P28223 whole entry): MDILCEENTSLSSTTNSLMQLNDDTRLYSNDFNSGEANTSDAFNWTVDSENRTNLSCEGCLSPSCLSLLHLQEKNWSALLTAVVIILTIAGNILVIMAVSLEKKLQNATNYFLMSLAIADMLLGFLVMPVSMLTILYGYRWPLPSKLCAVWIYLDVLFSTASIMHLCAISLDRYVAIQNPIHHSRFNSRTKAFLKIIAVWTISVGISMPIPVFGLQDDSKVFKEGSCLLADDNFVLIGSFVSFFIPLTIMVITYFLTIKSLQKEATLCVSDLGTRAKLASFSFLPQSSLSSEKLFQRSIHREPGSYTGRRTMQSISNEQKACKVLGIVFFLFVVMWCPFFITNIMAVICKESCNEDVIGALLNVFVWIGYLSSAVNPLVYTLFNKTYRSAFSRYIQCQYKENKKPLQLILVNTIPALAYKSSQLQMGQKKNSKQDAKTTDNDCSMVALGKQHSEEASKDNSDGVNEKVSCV

As to `[Cl-].[Li+]` [CHLOROLITHIUM], in the data set filed under Rattus norvegicus [1], the Activity result is recorded as “Toxic”.

Turning to `c1ccc(Cn2cc(CNc3cccnc3)c3ccccc32)cc1`, the Activity is 35% in data set [2]; “Not Active” in data set [6]; “Not Active” in data set [7]; “Dose-dependent effect” in data set [9]; 28% in data set [12]; “Not Active” in data set [13]. For the same compound, the Activity in the data set on Rattus norvegicus [16] is listed as 50%; in the data set with Rattus norvegicus [20], “Toxic”; in data set [26] it was “Not Active”; in the data set on Rattus norvegicus [27] it was “Toxic”; in the data set on Rattus norvegicus [29] it was “Non-Toxic”. For the same compound, the result in the data set with Rattus norvegicus [3], with Rattus norvegicus [4], in the data set with Rattus norvegicus [8], with Rattus norvegicus [11], in the data set with Rattus norvegicus [14] and in the data set with Rattus norvegicus [17] was Active. Besides, the outcome with Rattus norvegicus [18], in the data set on Rattus norvegicus [22] and in the data set with Rattus norvegicus [28] was Active. In addition, the inhibition was 36% in [5]; 37% in data set [15]; 26% in data set [23]; 67% in [24]; 21% in [25]. Besides, the EC50 in [10] turned out to be 16 nM. Besides, the result in [19] was inactive. Moreover, the Kp at 6 h in data set [21] was determined as 3.8.

In general, inhibition refers to how much of the control response was suppressed. What is called EC50 is the concentration at which the effect is half-maximal.
